These results are taken from ChEMBL document CHEMBL1240465, “Prenylflavonoids and prenyl/alkyl-phloroacetophenones: synthesis and antitumour biological evaluation” (Eur J Med Chem, 2010).

Structures are written as SMILES. pIC50: −log10 of the molar value.

Common to all, as to assay type: functional, cell-based
Assay [1] relates to HeLa. Kind of assay: Cytotoxicity against human HeLa cells after 72 hrs by XTT assay. An outline of the steps:
(§1)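 Cells grown in DMEM (A549, HT-29, HeLa) or RPMI1640 (HL-60), both with 10% heat-inactivated fetal bovine serum, were exposed to compound across a concentration range for 72 h at 37 °C in humidified air/CO₂ (19/1), then read by XTT. Measurements were in triplicate. IC50 is the concentration giving 50% proliferation inhibition versus untreated controls, reported as mean ± S.D. of three independent determinations.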
(Formazan colour is commonly taken as a measure of viable cells.)

Assay [2] relates to A549. Kind of assay: Cytotoxicity against human A549 cells after 72 hrs by XTT assay. Particulars: A549, 72 h. An outline of the steps: as §1
The subject of assay [3] is HT-29. Nature of the assay: Cytotoxicity against human HT-29 cells after 72 hrs by XTT assay. Particulars: HT-29, 72 h. Put shortly: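 Cells grown in DMEM (A549, HT-29, HeLa) or RPMI1640 (HL-60), both with 10% heat-inactivated fetal bovine serum, were exposed to compound across a concentration range for 72 h at 37 °C in humidified air/CO₂ (19/1), then read by XTT. Measurements were in triplicate.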

The test system of assay [4] is HL-60. Nature of the assay: Cytotoxicity against human HL60 cells after 72 hrs by XTT assay. Particulars: HL-60, 72 h. An outline of the steps: as §1

Regarding `COc1cc(O)c(C(C)=O)c(OC)c1` [XANTHOXYLIN], the pIC50 in assay [1], in assay [2], in assay [3] and in assay [4] was less than 4.00 each time.

Take `CC(=O)c1c(O)cc(O)c(CC=C(C)C)c1O`: the pIC50 is 4.55 in assay [1], 4.54 in assay [2], 4.52 in assay [3] and 4.49 in assay [4].

As to `CCCCCCCC/C=C\CCCCCCCCOc1cc(O)c(C(C)=O)c(OCCCCCCCC/C=C\CCCCCCCC)c1`, the pIC50 in assay [1], in assay [2], in assay [3] and in assay [4] was less than 4.00 throughout.

`CC(=O)c1c(O)cc(OC/C=C(\C)CC/C=C(\C)CCC=C(C)C)cc1O`: the pIC50 is 4.54 in assay [1], 4.49 in assay [2], 4.51 in assay [3] and 4.49 in assay [4].

Regarding `CC(=O)c1c(O)cc(O)c2c1OC(C)(C)CC2`, the negative-log IC50 (pIC50) in assay [1], in assay [2], in assay [3] and in assay [4] was less than 4.00 throughout.

`C=C1CC[C@H]2C(C)(C)CCC[C@]2(C)[C@H]1CC/C(C)=C/COc1cc(O)c2c(=O)c(OC/C=C(\C)CC[C@H]3C(=C)CC[C@H]4C(C)(C)CCC[C@]34C)c(-c3ccc(O)cc3)oc2c1`: the pIC50 in assay [1], in assay [2] and in assay [3] was less than 4.00 in each case.

`C=C1CC[C@H]2C(C)(C)CCC[C@]2(C)[C@H]1CC/C(C)=C/Cc1c(O)cc(O)c2c(=O)c(O)c(-c3ccc(O)cc3)oc12`: the pIC50 in assay [1] was 4.52; in assay [2], 4.49; in assay [3] it was 4.54.

Regarding `CC(=O)c1c(O)c(C/C=C(\C)CCC=C(C)C)c(O)c(C/C=C(\C)CCC=C(C)C)c1O`, the pIC50 in assay [1] is 4.51; in assay [2], 4.49; in assay [3], 4.70; in assay [4] it was 4.72.

In the case of `C=C1CC[C@H]2C(C)(C)CCC[C@]2(C)[C@H]1CC/C(C)=C/COc1c(-c2ccc(OC)cc2)oc2cc(O)cc(O)c2c1=O`, the pIC50 in assay [1] was 4.52; in assay [2], 4.52; in assay [3], 4.49.

On to `CC(C)=CCC/C(C)=C/Cc1c(O)cc(O)c2c(=O)c(O)c(-c3ccc(O)cc3)oc12`, for which the pIC50 in assay [1] is 4.52; in assay [2] it was 4.59; in assay [3] it was 4.52.

As for `CC(=O)c1c(O)c2c(c3c1OC(C)(C)CC3)OC(C)(C)CC2`, the pIC50 is less than 4.00 in assay [1], less than 4.00 in assay [2], 4.49 in assay [3] and 4.51 in assay [4].

For the compound `C=C1CC[C@H]2C(C)(C)CCC[C@]2(C)[C@H]1CC/C(C)=C/Cc1c(O)cc(O)c2c(=O)c(O)c(-c3ccc(OC)cc3)oc12`, the negative-log IC50 (pIC50) in assay [1], in assay [2] and in assay [3] was less than 4.00 throughout.

Take `CC(C)=CCC/C(C)=C/COc1c(C/C=C(\C)CCC=C(C)C)c(O)c2c(=O)cc(-c3ccccc3)oc2c1C/C=C(\C)CCC=C(C)C`: the results for the pIC50 in assay [1], in assay [2] and in assay [3] were 4.52, 4.54 and 4.49, respectively.

Turning to `CCCCCCCC/C=C\CCCCCCCCOc1cc(O)c(C(C)=O)c(O)c1`, the pIC50 in assay [1] was 4.51; in assay [2] it was 4.51; in assay [3] it was 4.51; in assay [4], 4.49.

For `CC(C)=CCC/C(C)=C/COc1c(-c2ccc(O)cc2)oc2cc(O)cc(O)c2c1=O`, the values for the pIC50 in assay [1], in assay [2] and in assay [3] were 4.64, 4.57 and 4.60, respectively.

Turning to `CC(=O)c1c(O)c(CC=C(C)C)c(O)c(CC=C(C)C)c1O`, the pIC50 in assay [1], in assay [2], in assay [3] and in assay [4] was less than 4.00 each time.

`CC(C)=CCC/C(C)=C/Cc1c(O)cc2oc(-c3ccccc3)cc(=O)c2c1O`: the pIC50 in assay [1] is 4.49; in assay [2], 4.49; in assay [3], 4.48.

Regarding `C=C1CC[C@H]2C(C)(C)CCC[C@]2(C)[C@H]1CC/C(C)=C/Cc1c(O)cc2oc(-c3ccc(O)cc3)c(O)c(=O)c2c1O` [DENTICULAFLAVONOL], the pIC50 in assay [1], in assay [2] and in assay [3] was less than 4.00 throughout.

Regarding `CC(=O)c1c(O)cc(O)cc1OC/C=C(\C)CC/C=C(\C)CCC=C(C)C`, the pIC50 in assay [1] is 4.51; in assay [2], 4.49; in assay [3], 4.54; in assay [4] it was 4.51.

In the case of `C=C1CC[C@H]2C(C)(C)CCC[C@]2(C)[C@H]1CC/C(C)=C/COc1cc(O)c2c(=O)c(O)c(-c3ccc(OC)cc3)oc2c1`, the pIC50 in assay [1], in assay [2] and in assay [3] was less than 4.00 in each case.

On to `CC(=O)c1ccc(C)cc1O`, for which the pIC50 in assay [1], in assay [2], in assay [3] and in assay [4] was less than 4.00 throughout.

Consider `CC(C)=CCC/C(C)=C/COc1cc2oc(-c3ccccc3)cc(=O)c2c(O)c1C/C=C(\C)CCC=C(C)C`, for which the pIC50 in assay [1] was 4.52; in assay [2] it was 4.49; in assay [3], 4.49.

`COc1ccc(-c2oc3cc(O)cc(O)c3c(=O)c2OC)cc1` [ERMANIN]: the pIC50 in assay [1] was 4.51; in assay [2] it was 4.51; in assay [3] it was 4.49.

`COc1ccc(-c2oc3cc(OC)cc(O)c3c(=O)c2OC)cc1`: the values for the pIC50 in assay [1], in assay [2] and in assay [3] were 4.55, 4.52 and 4.59, respectively.

For `O=c1cc(-c2ccccc2)oc2cc(O)cc(O)c12` [CHRYSIN], the results for the pIC50 in assay [1], in assay [2] and in assay [3] were 4.54, less than 4.00 and less than 4.00, respectively.

In the case of `CCCCCCCC/C=C\CCCCCCCCOc1cc(O)cc(O)c1C(C)=O`, the negative logarithm of the IC50 (pIC50) in assay [1] is 4.51; in assay [2], less than 4.00; in assay [3] it was less than 4.00; in assay [4], 4.49.

`CC(=O)c1c(O)cc(OCC=C(C)C)cc1O`: the pIC50 is 4.52 in assay [1], less than 4.00 in assay [2], 4.51 in assay [3] and 4.49 in assay [4].

`O=c1c(O)c(-c2ccc(O)cc2)oc2cc(O)cc(O)c12` [KAEMPFEROL]: the pIC50 in assay [1], in assay [2] and in assay [3] was less than 4.00 in each case.

`CC(=O)c1c(O)cc2c(c1O)CCC(C)(C)O2`: the pIC50 in assay [1], in assay [2], in assay [3] and in assay [4] was less than 4.00 throughout.

`CCCCCCCCCCCCCCCCCCOc1cc(O)c(C(C)=O)c(O)c1`: the pIC50 in assay [1], in assay [2], in assay [3] and in assay [4] was less than 4.00 throughout.

As to `C=C1CC[C@H]2C(C)(C)CCC[C@]2(C)[C@H]1CC/C(C)=C/COc1cc(O)c2c(=O)c(OC/C=C(\C)CC[C@H]3C(=C)CC[C@H]4C(C)(C)CCC[C@]34C)c(-c3ccc(OC)cc3)oc2c1`, the pIC50 in assay [1], in assay [2] and in assay [3] was less than 4.00 throughout.

Consider `CC(=O)c1c(O)cc(O)cc1OCC=C(C)C`, for which the pIC50 in assay [1], in assay [2], in assay [3] and in assay [4] was less than 4.00 in each case.

`CC(=O)c1c(O)cc(O)cc1O` [2,4,6-TRIHYDROXYACETOPHENONE]: the pIC50 in assay [1], in assay [2], in assay [3] and in assay [4] was less than 4.00 throughout.

`CC(C)=CCC/C(C)=C/COc1cc(O)c2c(=O)c(OC/C=C(\C)CCC=C(C)C)c(-c3ccc(O)cc3)oc2c1`: the pIC50 in assay [1] is less than 4.00; in assay [2], less than 4.00; in assay [3] it was 4.51.

On to `COc1ccc(-c2oc3cc(O)cc(O)c3c(=O)c2O)cc1` [KAEMPFERIDE], for which the pIC50 in assay [1] was 4.64; in assay [2] it was 4.66; in assay [3] it was 4.49.

In the case of `CC(=O)c1c(O)cc(O)c(C/C=C(\C)CCC=C(C)C)c1O`, the pIC50 in assay [1] is 4.68; in assay [2], 4.70; in assay [3], 4.72; in assay [4], 4.72.

As for `CCCCCCCCCCCCCCCCCCOc1cc(O)cc(O)c1C(C)=O`, the pIC50 in assay [1], in assay [2], in assay [3] and in assay [4] was less than 4.00 in each case.

Consider `C=C1CC[C@H]2C(C)(C)CCC[C@]2(C)[C@H]1CC/C(C)=C/COc1cc(O)c2c(=O)c(O)c(-c3ccc(O)cc3)oc2c1`, for which the pIC50 in assay [1], in assay [2] and in assay [3] was less than 4.00 in each case.

`CCCCCCCCCCCCCCCCCCc1c(O)cc(O)c(C(C)=O)c1O`: the pIC50 in assay [1] is 4.55; in assay [2] it was 4.49; in assay [3], 4.59; in assay [4], 4.51.

Consider `C=C1CC[C@H]2C(C)(C)CCC[C@]2(C)[C@H]1CC/C(C)=C/COc1c(-c2ccc(O)cc2)oc2cc(O)cc(O)c2c1=O`, for which the values for the pIC50 in assay [1], in assay [2] and in assay [3] were 4.57, 4.59 and 4.52, respectively.

With `CC(=O)c1c(O)cc(O)c(C/C=C(\C)CC/C=C(\C)CCC=C(C)C)c1O`, the pIC50 in assay [1] is 4.89; in assay [2], 4.66; in assay [3] it was 4.74; in assay [4] it was 4.85.

On to `COc1cccc2c1C(=O)c1c(O)c3c(c(O)c1C2=O)C[C@@](O)(C(=O)CO)C[C@@H]3O[C@H]1C[C@H](N)[C@H](O)[C@H](C)O1` [DOXORUBICIN], for which the pIC50 in assay [1] was 6.54; in assay [2] it was 6.59.

Regarding `CC(C)=CCC/C(C)=C/Cc1c(O)cc2oc(-c3ccc(O)cc3)c(O)c(=O)c2c1O` [MACARANGIN], the pIC50 in assay [1], in assay [2] and in assay [3] was less than 4.00 throughout.

What is called pIC50 is the IC50 on a negative log10 scale, so that one unit is a factor of ten. A high value points to a small IC50.
